Source: ChEMBL document CHEMBL4699407, “Isoquinoline thiosemicarbazone displays potent anticancer activity with in vivo efficacy against aggressive leukemias” (RSC Med Chem, 2020)

What was measured:
MIA PaCa-2 [1] = experiment: Cytotoxicity against human MIA PaCa2 cells assessed as reduction in cell viability in presence of Cu2+ incubated for 72 hrs by cell titer-glo luminescent cell viability assay; type: functional, cell-based; details: MIA PaCa-2, 72 h
Outline: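 Cells were grown in DMEM or RPMI with 10% FBS, without antibiotics, at 37 °C, 20% O2, 5% CO2. Adherent lines were seeded at 500 cells/well. Serially diluted compound was given with 20 μM Cu(II) (CuCl2) for 72 h; leukemia models received pre-formed 1:1 copper complex. ATP was read by CellTiter-Glo luminescence. IC50 is relative to DMSO-treated cells.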

MIA PaCa-2 [2] = experiment: Cytotoxicity against human MIA PaCa2 cells assessed as reduction in cell viability 72 hrs by cell titer-glo luminescent cell viability assay; type: functional
Outline: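 MIAPACA2 cells in conventional medium without copper supplement got serially diluted compound for 72 h. ATP content was read by CellTiter-Glo, and IC90 (90% proliferation inhibition vs DMSO control) was calculated.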

Work on `CNc1cccc2c(/C=N/NC(N)=S)nccc12` yielded an IC90 (MIA PaCa-2 [1]) of 5330 nM.

With `CNC(=S)NN=Cc1nccc2c(NC)cccc12` the IC90 (MIA PaCa-2 [1]) was 607 nM and the IC90 (MIA PaCa-2 [2]) was 4240 nM.

In the case of `CNC(=S)N/N=C/c1nccc2ccccc12`, the IC90 (MIA PaCa-2 [1]) is reported as 331 nM.

`NC(=S)N/N=C/c1ncc(F)c2ccccc12` showed an IC90 (MIA PaCa-2 [1]) of 2060 nM.

Compound `CNc1c(F)ccc2c(C=NNC(=S)N(C)C)nccc12` has an IC90 (MIA PaCa-2 [1]) of 38.4 nM and an IC90 (MIA PaCa-2 [2]) of 272 nM.

Compound `CNC(=S)N/N=C/c1ncc(F)c2ccccc12` has an IC90 (MIA PaCa-2 [1]) of 114 nM.

`NC(=S)N/N=C/c1nccc2cc(F)ccc12` was tested, and the IC90 (MIA PaCa-2 [1]) was 2040 nM.

`NC(=S)N/N=C/c1nccc2ccccc12` gave an IC90 (MIA PaCa-2 [1]) of 2210 nM.

Compound `CNC(=S)N/N=C/c1nccc2cc(F)ccc12` has an IC90 (MIA PaCa-2 [1]) of 233 nM.

`CN(C)C(=S)NN=Cc1ncc(F)c2ccccc12` showed an IC90 (MIA PaCa-2 [1]) of 26.6 nM and an IC90 (MIA PaCa-2 [2]) of 274 nM.

`CN(C)C(=S)NN=Cc1nccc2ccccc12` was tested, and the IC90 (MIA PaCa-2 [1]) was 73.7 nM and the IC90 (MIA PaCa-2 [2]) was 29600 nM.

Work on `CNC(=S)NN=Cc1nccc2c(N)cccc12` yielded an IC90 (MIA PaCa-2 [1]) of 7080 nM and an IC90 (MIA PaCa-2 [2]) of 11200 nM.

`NC(=S)N/N=C/c1nccc2c(N)cccc12` gave an IC90 (MIA PaCa-2 [1]) of 71100 nM.

Compound `CNc1cccc2c(C=NNC(=S)N(C)C)ncc(F)c12` has an IC90 (MIA PaCa-2 [1]) of 42.3 nM and an IC90 (MIA PaCa-2 [2]) of 327 nM.
